From PubChem BioAssay
An excerpt weighted towards active compounds, which were near 4.9% of everything screened.
STAT3 act = activators of IL-6 induced STAT3 signaling; activation (% of control), % at 5.6 µM; U3A cells, IL-6 STAT3-luciferase reporter, luminescence; 100% = signal with IL-6 EC80 alone; hit rate 0.91% among 190,000; AID 871;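 active = activation above the screen-wide mean of compound activation plus 3 SD, cut at about 130% in these data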;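 also: 0% = background luminescence of wells with medium and substrate only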
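Material: human STAT1-deficient U3A cells with stable STAT3-luciferase reporter / Probe or stimulus: IL-6 stimulus at 33 ng/mL final / Schedule: 1 h compound pre-exposure, 6 h IL-6 stimulation, 37 °C / Technique: luminescence / Read-out basis: percent of IL-6-only median luminescence / Control set: IL-6-only high control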
STAT3 blocker = reduces IL-6 driven STAT3 reporter signal; U3A cells, IL-6 STAT3-luciferase reporter, luminescence; host cell line lacks STAT1; inhibition, % at 5.5 µM; hit rate 0.89% among 190,000;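 active = inhibition above the mean inhibition across all screened compounds plus 3 SD, cut at about 44% in these data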;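 also: 0% = DMSO only wells and 100% = 100 µM nifuroxazide control wells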
STAT1 activator = increases IFN-gamma driven STAT1 reporter signal | NIH 3T3 STAT1-luciferase reporter, luminescence; 100% = IFN-gamma alone, no compound | activation (% of control), % at 5.5 µM | hit rate 2.6% among 200,000 | AID 932;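 active = activation above the screen-wide mean activation plus 3 SD, cut at about 130% in these data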;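 also: raw ratio to IFN-gamma control signal so 100% means no change and 0% no light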
STAT1 blocker = reduces IFN-gamma driven STAT1 reporter signal; hit rate 0.35% among 200,000; AID 920; inhibition, % at 5.5 µM; NIH 3T3 STAT1-luciferase reporter, luminescence;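 active = inhibition above a set limit, the mean inhibition across all tested compounds plus 3 SD, cut at about 34% in these data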;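 also: 0% = IFN-gamma with DMSO and 100% = IFN-gamma with 300 µM nifuroxazide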
APP 5'UTR act = activates APP 5'UTR luciferase reporter; SH-SY5Y APP 5'UTR luciferase reporter, luminescence; zero percent = DMSO vehicle wells; activation, % at 2 µM; hit rate 1% among 190,000;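 active = activation above a set limit, based on mean plus 3 SD of controls, cut at about 140% in these data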
NF-kB expr up = raises NF-kB expression in human neuronal cells. fold change at 12.5 µM. AID 1239. NF-kB reporter expression; hits give high values. hit rate 1.6% among 190,000; in the data active = fold change above about 3.3
The depositor's hits bear a star; x = no result shown.

SMILES | STAT3 act | STAT3 blocker | STAT1 activator | STAT1 blocker | APP 5'UTR act | NF-kB expr up
NS(=O)(=O)c1ccc(N=Nc2c(O)ccc3ccccc23)cc1 | 70 | 38 | 132* | -35 | -9 | 0.96
O=C(Nc1ccccc1N1CCN(C(=O)c2ccccc2)CC1)c1cc(Br)ccc1Cl | 115 | -13 | 98 | 2 | -7 | 0.47
COc1ccc(NC(=O)Nc2nc3c(s2)CCCC3)cc1 | 98 | 5 | 148* | -53 | 150* | 4.9*
O=C(Cn1cc(C(=O)c2cccs2)c2ccccc21)NCc1ccc2c(c1)OCO2 | 100 | 9 | 101 | -1 | x | 0.79
COC(=O)c1ccsc1NC(=O)c1ccccc1 | 92 | 14 | 109 | -9 | -12 | 1.1
CCOC(=O)c1c(C)c(C(=O)Nc2ccc3c(c2)OCO3)c(C)n1C | 102 | 3 | 104 | -5 | 18 | 1.2
CCOC(=O)CC1CCCCN1Cc1cn[nH]c1-c1ccc(F)cc1F (configuration not stated) | 97 | 8 | 99 | -1 | 9 | 1.1
c1ccc(SCc2nc3ccccc3[nH]2)cc1 | 99 | 6 | 112 | -13 | 69 | 2.3
CCOC(=O)C1=C(O)C(=O)NC(c2ccccc2)=C(OC2CCCCC2)C1 | 106 | -6 | 104 | -5 | 25 | 1.1
Cc1cc(/C=C2\NC(=O)N(Cc3ccc(Cl)cc3)C2=O)c(C)n1C | 139* | -50 | 94 | 6 | 4 | 1.2
Nc1ccc(Sc2cnn(-c3ccccc3)c(=O)c2Cl)cc1 | 113 | -8 | 97 | 4 | -3 | 1.1
O=C(Nc1cc2c(cc1Cl)OCCCO2)c1ccco1 | 102 | 2 | 146* | -53 | 50 | 2.4
O=C(O)c1ccccc1-c1ccccc1C(=O)NCc1ccco1 | 108 | -6 | 109 | -10 | 10 | 0.98
c1ccc2nc(-c3ccncc3)ccc2c1 | 97 | 10 | 124 | -27 | 7 | 1.6
C=CCn1c(SCc2c(C)noc2C)nc2ccccc2c1=O | 103 | 1 | 102 | -3 | -95 | 3.4*
NNC(=O)c1cc2cc3ccccc3nc2s1 | 99 | 12 | 136* | -41 | 4 | 1.6
CCN=C1S/C(=C\c2ccc(-c3cccc(C(=O)O)c3)o2)C(=O)N1CC | 131 | -35 | 118 | -20 | 185* | 2.2
COc1ccc(Nc2nnc(-c3ccc(O)cc3)c3ccccc23)cc1 | 97 | 6 | 112 | -15 | -16 | 1.2
COc1cccc2sc(Nc3nc(-c4ccccn4)cs3)nc12 | 128 | -32 | 136* | -40 | -84 | 0.86
Cc1cc(C)c2nc(SCC(=O)N3CC(=O)Nc4ccccc43)c(C#N)cc2c1 | 93 | 10 | 104 | -5 | -96 | 3.5*
CCOC(=O)c1c(NC(=O)CSc2c[nH]c3ccccc23)sc2c1CCCC2 | 135* | -40 | 101 | -1 | -10 | 3.2
Cc1ccc(-c2csc(N/N=C/C=C/c3ccccc3)n2)cc1 | 90 | 16 | 111 | -12 | 6 | 1.2
Cc1cc(C)c2c(N)c(C(=O)Nc3ncc(C)s3)sc2n1 | 11 | 108* | 24 | 87* | -22 | 0.54
CCOC(=O)c1sc(NC(=O)Nc2ccc(Cl)cc2)nc1C | 97 | 10 | 129* | -32 | 21 | 1.8
CCOC(=O)C1(CCc2ccccc2)CCN(C(=O)CCn2cncn2)CC1 | 109 | -5 | 139* | -46 | 41 | x
SMILES | STAT3 act | STAT3 blocker | STAT1 activator | STAT1 blocker | APP 5'UTR act | NF-kB expr up
O=C1OC2(CCCCC2)OC(=O)C1=CNc1ccc2c(c1)OCO2 | 104 | 7 | 114 | -15 | 1 | 1.4
Cc1cc(C)c(C(=O)CSc2nnc(N)s2)c(C)c1 | 93 | 11 | 98 | 2 | -19 | 1.1
O=C(COC(=O)CNS(=O)(=O)c1cccc(Br)c1)Nc1ccccc1Sc1ccccc1 | 107 | -8 | 97 | 3 | 4 | 1.2
CC(=O)c1ccc(NC(=O)Nc2ccc(Cl)cc2)cc1 | 105 | -5 | 133* | -36 | 166* | 3.6*
Nc1ccc2oc3ccc(N)cc3c(=O)c2c1 | 87 | 16 | 143* | -52 | x | 2.1
CCOC(=O)Nc1nc2ccccc2s1 | 87 | 22 | 127 | -29 | 56 | 3.5*
CC1=NN(C(=O)Cn2nc([N+](=O)[O-])cc2C)C(O)(C(F)(F)F)C1 (configuration not stated) | 92 | 10 | 98 | 2 | -18 | 1.1
CCSc1nn2c(=O)c3ccccc3nc2s1 | 76 | 34 | 131* | -33 | 43 | 2.4
Cc1ccc(NC(=O)COc2ccc(Br)cc2CO)cc1 | 90 | 13 | 110 | -16 | -3 | 1.4
O=[N+]([O-])CC(=Nc1ccc(Cl)cc1)N/N=C\c1oc(O)c2ccccc12 | 136* | -37 | 104 | -5 | -5 | 1.2
CC(=Nc1ccc(C)c(C)c1)C1=C(O)CSC1=O | 98 | 5 | 125 | -27 | 9 | 2
COc1cccc(Nc2ncnc3nc[nH]c23)c1 | 97 | 9 | 106 | -6 | 29 | 1.8
COc1cc(/C=C(\C#N)c2nc3ccccc3[nH]2)ccc1OC(=O)c1ccco1 | 96 | 5 | 115 | -17 | 66 | 1.1
Cc1nc(N=C(N)N)nc2ccccc12 | 116 | -18 | 103 | -3 | 23 | 1.1
Cc1cc(C)nc(SCC(=O)Nc2ccnc3ccccc23)n1 | 26 | 86* | 66 | 36* | 5 | 0.84
COc1ccc(NC(=O)/C=C/c2ccccc2)c([N+](=O)[O-])c1 | 107 | -9 | 147* | -54 | 76 | 1.4
O=C(c1cnn2c(C(F)(F)F)cc(-c3ccccc3)nc12)N1CCCCC1c1cccnc1 (configuration not stated) | 105 | -4 | 99 | -1 | -5 | 1.1
CCOC(=O)c1sc(-c2ccccc2)cc1N | 105 | -3 | 132* | -47 | 86 | 2.5
COc1cc(/C=C(\C#N)c2nc3c(s2)CCCC3)ccc1O | 109 | -5 | 120 | -22 | 60 | 2.7
O=C(Nc1ccc(-c2nc3cccnc3s2)cc1)c1ccc(Br)o1 | 90 | 17 | 131* | -35 | 33 | 2.3
COc1ccc(/C=N/NC(N)=S)cc1OC(=O)c1cccc2ccccc12 | 95 | 15 | 130* | -36 | 19 | 0.91
CCOc1ccc(NC(=O)/C=C/c2ccccc2)c([N+](=O)[O-])c1 | 110 | -13 | 131* | -34 | 42 | 2.2
C/C(=N/NC(=O)c1ccccc1)C(=O)O | 103 | -1 | 132* | -37 | 1 | 1.7
CCc1ccc(NC(=O)N2CCN(c3ccc(F)cc3)CC2)cc1 | 88 | 19 | 84 | 16 | 16 | 1.1
